Calls of active or inactive are those of the source. The calls are words filed in the database; no cut-off is given here.
What was measured:
[1] = target: T1, ATP-dependent translocase ABCB1 (Homo sapiens, UniProt P08183); experiment: Inhibition of P-gp activity in human paclitaxel-resistant A549 cells assessed as rhodamine 123 accumulation at 50 nM after 72 hrs by FACS analysis (reference value: 14.4 %); type: cell-based; set-up: scale not given: the % may be the effect or the level left; conditions: a549, 72 h, 0.05 µM
A549 [2] = experiment: Cell cycle arrest in human A549 cells assessed as accumulation at S phase at 200 nM after 24 hrs by flow cytometry (reference value: 13.38 %); type: functional
A549 [3] = experiment: Cell cycle arrest in human A549 cells assessed as accumulation at G0/G1 phase at 50 nM after 24 hrs by flow cytometry (reference value: 62.38 %); type: functional
A549 [4] = experiment: Effect on CDK2 protein expression at G0/G1 phase in human A549 cells at 50 to 400 nM after 24 hrs by Western blot analysis; type: functional, cell-based
How it was run: (§1)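 A549 cells plated at 3 × 10^5 per 60 mm dish, grown 24 h, then exposed to a concentration series for 24 h. Lysed in boiling SDS sample buffer with NaF and orthovanadate; protein by BCA; 25–50 µg run on 8–15% SDS-PAGE, transferred to PVDF, blocked in 5% milk/PBST, primary antibodies overnight at 4 °C, secondary 1–2 h, ECL detection.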

A549 [5] = experiment: Cell cycle arrest in human A549 cells assessed as accumulation at G2/M phase at 200 nM after 24 hrs by flow cytometry (reference value: 22.84 %); type: functional
A549 [6] = experiment: Cytotoxicity against human paclitaxel-resistant A549 cells after 72 hrs by SRB assay; type: functional, cell-based; conditions: A549, 72 h
How it was run: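 SRB growth assay: 5 × 10^3 cells/well exposed to a concentration series for 72 h; fixed in 10% TCA 30 min at 4 °C, stained with 0.4% SRB in 1% acetic acid 30 min, dye dissolved in 10 mM Tris pH 10.0, absorbance at 515 nm. Viability relative to vehicle control; IC50 by non-linear regression; at least three experiments. A549-Pa is a paclitaxel-resistant A549 subline.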

A549 [7] = experiment: Cell cycle arrest in human A549 cells assessed as accumulation at G2/M phase at 400 nM after 24 hrs by flow cytometry (reference value: 22.84 %); type: functional
A549 [8] = experiment: Cell cycle arrest in human A549 cells assessed as accumulation at sub-G1 phase at 50 nM after 24 hrs by flow cytometry (reference value: 1.40 %); type: functional
A549 [9] = experiment: Cell cycle arrest in human A549 cells assessed as accumulation at sub-G1 phase at 100 nM after 24 hrs by flow cytometry (reference value: 1.40 %); type: functional
A549 [10] = experiment: Cell cycle arrest in human A549 cells assessed as accumulation at G0/G1 phase at 200 nM after 24 hrs by flow cytometry (reference value: 62.38 %); type: functional
A549 [11] = experiment: Cell cycle arrest in human A549 cells assessed as accumulation at S phase at 100 nM after 24 hrs by flow cytometry (reference value: 13.38 %); type: functional
[12] = target: T1, ATP-dependent translocase ABCB1; experiment: Inhibition of P-gp activity in human paclitaxel-resistant A549 cells potentiation of 5 uM gefitinib-induced cytotoxicity at 0.1 uM by SRB assay; type: cell-based; conditions: a549, 0.1 µM
How it was run: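 A549-Pa cells plated at 5 × 10^4 cells/well and co-treated for 48 h with the compound (0–200 nM) plus paclitaxel or gefitinib; growth inhibition by SRB assay. Combination index computed at the 50% inhibition level as CI = D1/(Dx)1 + D2/(Dx)2, comparing combined versus single-agent concentrations.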

A549 [13] = experiment: Inhibition of AKT activation in human A549 cells assessed as reduction in c-myc protein expression at 50 to 400 nM after 24 hrs by Western blot analysis; type: cell-based; how it was run: as §1
A549 [14] = experiment: Antitumor activity against human A549 cells xenografted in athymic nu/nu BALB/c mouse assessed as inhibition of tumor growth at 10 mg/kg, ip administered 35 days post-implantation 3 times a week relative to control; type: functional; conditions: 840 h, route intraperitoneal, read-out: TGI
How it was run: (§2)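 Female athymic BALB/c nu/nu mice, six weeks old; 2 × 10^6 A549 or A549-Pa cells in 0.1 mL RPMI injected s.c. into right flank on day 0. Dosing began at 95–100 mm3 tumour volume: drug in 1% cremophore in PBS given i.p. three times weekly; controls got vehicle; five mice/group. Tumour volume tracked every 3–5 days; tumours excised and weighed at end; sections immunostained for Ki-67.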

A549 [15] = experiment: Cell cycle arrest in human A549 cells assessed as accumulation at G2/M phase at 100 nM after 24 hrs by flow cytometry (reference value: 22.84 %); type: functional
A549 [16] = experiment: Antitumor activity against paclitaxel-resistant human A549 cells xenografted in ip dosed athymic nu/nu BALB/c mouse assessed as inhibition of P-gp expression administered 35 days post-implantation 3 times a week by immunohistochemistry; type: functional, organism-based
How it was run: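 A549-Pa (paclitaxel-resistant) xenografts in female athymic BALB/c nu/nu mice, grown s.c. in right flank and treated i.p. three times weekly in 1% cremophore/PBS once tumours reached 95–100 mm3. Excised tumour sections incubated overnight at 4 °C with P-glycoprotein antibody, detected by HRP-polymer system, hematoxylin counterstain, viewed by microscopy.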

A549 [17] = experiment: Inhibition of AKT-mediated mTOR phosphorylation at Ser2448 residue in human A549 cells at 50 to 400 nM after 24 hrs by Western blot analysis; type: cell-based; how it was run: as §1
Mus musculus = experiment: Toxicity in paclitaxel-resistant human A549 cells xenografted athymic nu/nu BALB/c mouse assessed as body weight change at 5 to 10 mg/kg, ip administered 3 times a week; type: organism-based; set-up: dose 5-10 mg/kg, route intraperitoneal; conditions: in vivo
How it was run: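 Six-week-old female BALB/c nu/nu mice received 2 × 10^6 A549-Pa cells in 0.1 mL RPMI subcutaneously in the right flank. Dosing began at 95–100 mm3 tumor volume, with five mice per group randomized. Compound in 1% cremophore/PBS was given intraperitoneally three times weekly; controls received equal vehicle volume. Body weight and overt toxicity were monitored.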

A549 [18] = experiment: Inhibition of AKT/c-myc signaling in human A549 cells assessed as reduction in CDK4 protein expression at 50 to 400 nM after 24 hrs by Western blot analysis; type: cell-based; how it was run: as §1
A549 [19] = experiment: Inhibition of P-gp protein expression level in human paclitaxel-resistant A549 cells at 50 to 200 nM after 48 hrs by Western blot analysis; type: functional, cell-based
How it was run: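 A549-Pa cells, with parent A549 for comparison, were exposed to compound for 48 h. Lysates were made in boiling SDS sample buffer and protein measured by BCA. Equal protein (25–50 µg) was run on 8–15% SDS-PAGE, transferred to PVDF and blocked in 5% milk/PBST. Anti-P-gp primary was applied overnight at 4 °C, then secondary antibody and ECL detection.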

A549 [20] = experiment: Antitumor activity against paclitaxel-resistant human A549 cells xenografted in athymic nu/nu BALB/c mouse assessed as inhibition of Ki-67 expression at 5 to 10 mg/kg, ip administered 35 days post-implantation 3 times a week by immunohistochemistry; type: functional, organism-based; how it was run: as §2
A549 [21] = experiment: Inhibition of AKT/c-myc signaling in human A549 cells assessed as reduction in cyclin E protein expression at 50 to 400 nM after 24 hrs by Western blot analysis; type: cell-based; how it was run: as §1

T1 sequence (P08183 whole entry): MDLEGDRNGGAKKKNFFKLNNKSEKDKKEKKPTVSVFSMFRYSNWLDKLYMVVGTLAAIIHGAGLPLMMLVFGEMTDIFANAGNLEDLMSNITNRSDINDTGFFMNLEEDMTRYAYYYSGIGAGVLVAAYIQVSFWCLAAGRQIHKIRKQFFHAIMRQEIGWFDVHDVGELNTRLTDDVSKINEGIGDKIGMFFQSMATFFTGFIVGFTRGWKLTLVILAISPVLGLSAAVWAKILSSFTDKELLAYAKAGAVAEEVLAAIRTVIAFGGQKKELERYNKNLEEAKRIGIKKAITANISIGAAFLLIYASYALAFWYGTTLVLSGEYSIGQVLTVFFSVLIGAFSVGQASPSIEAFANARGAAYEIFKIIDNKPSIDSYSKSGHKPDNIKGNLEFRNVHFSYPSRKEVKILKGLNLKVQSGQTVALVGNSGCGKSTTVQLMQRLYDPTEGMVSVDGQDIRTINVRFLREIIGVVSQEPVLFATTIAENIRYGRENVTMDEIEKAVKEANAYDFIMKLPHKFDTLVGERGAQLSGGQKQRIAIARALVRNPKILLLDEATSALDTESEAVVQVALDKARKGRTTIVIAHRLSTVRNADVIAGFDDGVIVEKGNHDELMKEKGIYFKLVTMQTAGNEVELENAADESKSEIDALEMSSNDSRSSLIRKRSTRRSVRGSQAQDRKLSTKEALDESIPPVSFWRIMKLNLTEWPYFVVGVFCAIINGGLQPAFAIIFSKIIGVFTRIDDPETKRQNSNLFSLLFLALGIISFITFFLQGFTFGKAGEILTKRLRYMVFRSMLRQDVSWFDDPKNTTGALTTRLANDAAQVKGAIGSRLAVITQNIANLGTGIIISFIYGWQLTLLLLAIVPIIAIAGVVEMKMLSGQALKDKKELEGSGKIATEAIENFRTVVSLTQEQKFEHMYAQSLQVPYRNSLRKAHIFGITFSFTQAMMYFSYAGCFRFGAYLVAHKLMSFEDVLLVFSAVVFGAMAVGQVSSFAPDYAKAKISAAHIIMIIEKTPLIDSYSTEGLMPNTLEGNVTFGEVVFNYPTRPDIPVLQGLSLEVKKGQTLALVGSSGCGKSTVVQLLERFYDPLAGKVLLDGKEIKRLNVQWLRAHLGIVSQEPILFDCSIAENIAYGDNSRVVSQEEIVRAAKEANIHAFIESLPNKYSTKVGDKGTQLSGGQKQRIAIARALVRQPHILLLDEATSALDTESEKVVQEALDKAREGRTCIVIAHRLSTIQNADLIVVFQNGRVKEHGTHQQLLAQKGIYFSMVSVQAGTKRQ

COc1ccc2c3c(c4cc(OC)c(OC)cc4c2c1)C[C@@]1(CO)CCCN1C3
Activity [1]: 28.7%
Activity (A549 [2]): 10.94%
Activity (A549 [3]): 66.07%
Activity (A549 [4]): inactive
Activity (A549 [5]): 18.33%
IC50 (A549 [6]): 200 nM
Activity (A549 [7]): 20.41%
Activity (A549 [8]): 1.13%
Activity (A549 [9]): 2.31%
Activity (A549 [10]): 69.43%
Activity (A549 [11]): 10.78%
fractional inhibitory concentration index (FICI) [12]: 0.523
inhibition (A549 [13]): Active
inhibition in vivo at 10 mg/kg (A549 [14]): 60.7%
Activity (A549 [15]): 18.53%
inhibition (A549 [16]): Dose-dependent effect
inhibition (A549 [17]): Active
Activity (Mus musculus): Non-toxic
inhibition (A549 [18]): Active
inhibition (A549 [19]): Active
inhibition (A549 [20]): Active
inhibition (A549 [21]): Active
